Experimental data from ChEMBL document CHEMBL1122968, “Myocardial imaging agents: synthesis, characterization, and evaluation of (Z)- and (Z,E)-18-[82Br]bromo-5-tellura-17-octadecenoic acids” (J Med Chem, 1985).

Tests used:
Rattus norvegicus [1] = experiment: Radioactivity was determined in heart tissues of female fischer 344 rats by intravenous administration after 5 minutes; type: ADME, organism-based; conditions: in vivo
How it was run: (§1)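 Female Fischer 344 rats, 10–12 weeks, 170–200 g, fed ad libitum. The 82Br-labeled fatty acid was taken up in 0.5 mL absolute ethanol and added dropwise to stirred 6% bovine serum albumin at ~40 °C (final ethanol 10%), then 0.22-μm filtered. Dosing was a lateral tail vein injection under ether anesthesia. Rats were killed by cervical fracture at the stated time and blood was taken by cardiac puncture.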

Rattus norvegicus [2] = experiment: Radioactivity was determined in blood tissues of female fischer 344 rats by intravenous administration after 1 hour; type: ADME, organism-based; conditions: in vivo; how it was run: as §1
Rattus norvegicus [3] = experiment: Radioactivity was determined in heart tissues of female fischer 344 rats by intravenous administration after 2 hours; type: ADME, organism-based; conditions: in vivo; how it was run: as §1
Rattus norvegicus [4] = experiment: Radioactivity was determined in blood tissues of female fischer 344 rats by intravenous administration after 30 minutes; type: ADME, organism-based; conditions: in vivo, 0.5 h; how it was run: as §1
Rattus norvegicus [5] = experiment: Radioactivity was determined in blood tissues of female fischer 344 rats by intravenous administration after 5 minutes; type: ADME, organism-based; conditions: in vivo; how it was run: as §1
Rattus norvegicus [6] = experiment: Radioactivity was determined in kidneys of female fischer 344 rats by intravenous administration after 5 minutes; type: ADME, organism-based, Kidney; conditions: in vivo; how it was run: as §1
Rattus norvegicus [7] = experiment: Radioactivity was determined in thyroid of female fischer 344 rats by intravenous administration after 1 hour; type: ADME, organism-based, Thyroid gland; conditions: in vivo; how it was run: as §1
Rattus norvegicus [8] = experiment: Radioactivity was determined in lung tissues of female fischer 344 rats by intravenous administration after 5 minutes; type: ADME, organism-based; conditions: in vivo; how it was run: as §1
Rattus norvegicus [9] = experiment: Radioactivity was determined in liver tissues of female fischer 344 rats by intravenous administration after 2 hours; type: ADME, organism-based; conditions: in vivo; how it was run: as §1
Rattus norvegicus [10] = experiment: Radioactivity was determined in liver tissues of female fischer 344 rats by intravenous administration after 1 hour; type: ADME, organism-based; conditions: in vivo; how it was run: as §1
Rattus norvegicus [11] = experiment: Radioactivity was determined in blood tissues of female fischer 344 rats by intravenous administration after 2 hours; type: ADME, organism-based; conditions: in vivo; how it was run: as §1
Rattus norvegicus [12] = experiment: Radioactivity was determined in lung tissues of female fischer 344 rats by intravenous administration after 1 hour; type: ADME, organism-based; conditions: in vivo; how it was run: as §1
Rattus norvegicus [13] = experiment: Radioactivity was determined in thyroid of female fischer 344 rats by intravenous administration after 2 hours; type: ADME, organism-based, Thyroid gland; conditions: in vivo; how it was run: as §1
Rattus norvegicus [14] = experiment: Radioactivity was determined in liver tissues of female fischer 344 rats by intravenous administration after 30 minutes; type: ADME, organism-based; conditions: in vivo, 0.5 h; how it was run: as §1
Rattus norvegicus [15] = experiment: Radioactivity was determined in heart tissues of female fischer 344 rats by intravenous administration after 30 minutes; type: ADME, organism-based; conditions: in vivo, 0.5 h; how it was run: as §1
Rattus norvegicus [16] = experiment: Radioactivity was determined in lung tissues of female fischer 344 rats by intravenous administration after 30 minutes; type: ADME, organism-based; conditions: in vivo, 0.5 h; how it was run: as §1
Rattus norvegicus [17] = experiment: Radioactivity was determined in lung tissues of female fischer 344 rats by intravenous administration after 2 hours; type: ADME, organism-based; conditions: in vivo; how it was run: as §1
Rattus norvegicus [18] = experiment: Radioactivity was determined in kidneys of female fischer 344 rats by intravenous administration after 30 minutes; type: ADME, organism-based, Kidney; conditions: in vivo, 0.5 h; how it was run: as §1
Rattus norvegicus [19] = experiment: Radioactivity was determined in thyroid of female fischer 344 rats by intravenous administration after 30 minutes; type: ADME, organism-based, Thyroid gland; conditions: in vivo, 0.5 h; how it was run: as §1
Rattus norvegicus [20] = experiment: Radioactivity was determined in liver tissues of female fischer 344 rats by intravenous administration after 5 minutes; type: ADME, organism-based; conditions: in vivo; how it was run: as §1
Rattus norvegicus [21] = experiment: Radioactivity was determined in heart tissues of female fischer 344 rats by intravenous administration after 1 hour; type: ADME, organism-based; conditions: in vivo; how it was run: as §1
Rattus norvegicus [22] = experiment: Radioactivity was determined in thyroid of female fischer 344 rats by intravenous administration after 5 minutes; type: ADME, organism-based, Thyroid gland; conditions: in vivo; how it was run: as §1
Rattus norvegicus [23] = experiment: Radioactivity was determined in liver tissues of female fischer 344 rats by intravenous administration after 1 day; type: ADME, organism-based; conditions: in vivo, 24 h; how it was run: as §1
Rattus norvegicus [24] = experiment: Radioactivity was determined in blood tissues of female fischer 344 rats by intravenous administration after 1 day; type: ADME, organism-based; conditions: in vivo, 24 h; how it was run: as §1
Rattus norvegicus [25] = experiment: Radioactivity was determined in lung tissues of female fischer 344 rats by intravenous administration after 1 day; type: ADME, organism-based; conditions: in vivo, 24 h; how it was run: as §1
Rattus norvegicus [26] = experiment: Radioactivity was determined in heart tissues of female fischer 344 rats by intravenous administration after 1 day; type: ADME, organism-based; conditions: in vivo, 24 h; how it was run: as §1

Compound	Dose/g (Rattus norvegicus [1]) [%]	Dose/g (Rattus norvegicus [2]) [%]	Dose/g (Rattus norvegicus [4]) [%]	Dose/g (Rattus norvegicus [5]) [%]	Dose/g (Rattus norvegicus [6]) [%]	Dose/g (Rattus norvegicus [8]) [%]	Dose/g (Rattus norvegicus [10]) [%]	Dose/g (Rattus norvegicus [12]) [%]	Dose/g (Rattus norvegicus [14]) [%]	Dose/g (Rattus norvegicus [15]) [%]	Dose/g (Rattus norvegicus [16]) [%]	Dose/g (Rattus norvegicus [18]) [%]	Dose/g (Rattus norvegicus [20]) [%]	Dose/g (Rattus norvegicus [21]) [%]	further results
O=C(O)CCC[Te]CCCCCCCCCCC/C=C/I	3.99	0.19													
O=C(O)CCC[Te]CCCCCCCCCCC/C=C/Br (stereo in doubt; form 1)	2.77	0.43	0.61	0.13	1.62	1.26	5.47	1.61	6.13	2.51	1.53	1.49	7.33	3.01	Dose/g (Rattus norvegicus [3]): 2.56%; Dose/g (Rattus norvegicus [7]): 9.26%; Dose/g (Rattus norvegicus [9]): 5%; Dose/g (Rattus norvegicus [11]): 0.46%; Dose/g (Rattus norvegicus [13]): 9.52%; Dose/g (Rattus norvegicus [17]): 1.49%; Dose/g (Rattus norvegicus [19]): 10.86%; Dose/g (Rattus norvegicus [22]): 7.56%
O=C(O)CCC[Te]CCCCCCCCCCC/C=C/Br (stereo in doubt; form 2)	3.28	0.39	0.34	0.18	2.31	1.91	6.04	1.88	6.79	3.79	2.08	2.15	6.87	3.47	Dose/g (Rattus norvegicus [23]): 3.15%; Dose/g (Rattus norvegicus [24]): 0.88%; Dose/g (Rattus norvegicus [25]): 1.48%; Dose/g (Rattus norvegicus [26]): 2.6%
